# Measured values published in ChEMBL document CHEMBL3621187, “Novel Lobophorins Inhibit Oral Cancer Cell Growth and Induce Atf4- and Chop-Dependent Cell Death in Murine Fibroblasts” (ACS Med Chem Lett, 2015).
# Activity calls are given as the source filed them. The calls are words filed in the database; no cut-off is given here.
# Experiments:
# UMSCC14A [1] = experiment: Cytotoxicity against human UMSCC14A cells at 1.25 to 80 uM up to 48 hrs by ATP-based luminescent proliferation assay; assay type: functional, cell-based
# In short: (§1)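 Floor-of-mouth OSCC lines (UMSCC1, UMSCC14A) and nonmalignant primary human epidermal keratinocytes were treated at 1.25–80 μM for 24 and 48 h. Growth was measured by ATP-based luminescent proliferation assay, and OSCC vs keratinocytes was compared by two-way ANOVA.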
# [2] = Cytotoxicity against human HEK cells at 1.25 to 80 uM after 24 hrs by ATP-based luminescent proliferation assay; assay type: cell-based; in short: as §1
# UMSCC1 [3] = experiment: Cytotoxicity against human UMSCC1 cells at 1.25 to 80 uM up to 48 hrs by ATP-based luminescent proliferation assay; assay type: functional, cell-based; in short: as §1
# [4] = Activation of unfolded protein response in human UMSC23 cells assessed as increase of spliced XBP1 expression at 40 uM after 6 to 12 hrs by qRT-PCR analysis; assay type: functional, cell-based
# MEF [5] = experiment: Activation of unfolded protein response in Atf4-deficient mouse MEF assessed as effect on Puma expression at 40 uM after 6 hrs by qRT-PCR analysis; assay type: functional, cell-based
# In short: (§2)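 Atf4-null murine embryonic fibroblasts and wildtype littermate controls were exposed to 40 μM for 6 h, with 2.5 μg/mL tunicamycin as comparator. cDNA libraries were made from the cells, and Noxa, Puma and Trb3 transcripts were quantified by qRT-PCR.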
# [6] = Activation of unfolded protein response in human UMSC23 cells assessed as increase of ATF3 expression at 40 uM after 6 to 12 hrs by qRT-PCR analysis; assay type: functional, cell-based
# [7] = Activation of unfolded protein response in human UMSC23 cells assessed as increase of CHOP expression at 40 uM after 6 to 12 hrs by qRT-PCR analysis; assay type: functional, cell-based
# [8] = Activation of unfolded protein response in human UMSC23 cells assessed as increase of BiP/GRP78 expression at 40 uM after 6 to 12 hrs by qRT-PCR analysis; assay type: functional, cell-based
# UMSCC1 [9] = experiment: Activation of unfolded protein response in human UMSCC1 cells assessed as increase of ATF3 expression at 40 uM after 6 to 12 hrs by qRT-PCR analysis; assay type: functional, cell-based
# In short: (§3)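 UMSCC1 oral squamous carcinoma cells were treated for 6 or 12 h, and UPR marker transcripts were quantified by qRT-PCR.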
# MEF [10] = experiment: Activation of unfolded protein response in Atf4-deficient mouse MEF assessed as effect on Noxa expression at 40 uM after 6 hrs by qRT-PCR analysis; assay type: functional, cell-based; in short: as §2
# UMSCC1 [11] = experiment: Activation of unfolded protein response in human UMSCC1 cells assessed as increase of GADD34 expression at 40 uM after 6 to 12 hrs by qRT-PCR analysis; assay type: functional, cell-based; in short: as §3
# [12] = Activation of unfolded protein response in human UMSC23 cells assessed as increase of GADD34 expression at 40 uM after 6 to 12 hrs by qRT-PCR analysis; assay type: functional, cell-based
# UMSCC14A [13] = experiment: Activation of unfolded protein response in human UMSCC14A cells assessed as increase of BiP/GRP78 expression at 40 uM after 6 to 12 hrs by qRT-PCR analysis; assay type: functional, cell-based
# UMSCC1 [14] = experiment: Activation of unfolded protein response in human UMSCC1 cells assessed as increase of spliced XBP1 expression at 40 uM after 6 to 12 hrs by qRT-PCR analysis; assay type: functional, cell-based; in short: as §3
# MEF [15] = experiment: Activation of unfolded protein response in Atf4-deficient mouse MEF assessed as effect on Trb3 expression at 40 uM after 6 hrs by qRT-PCR analysis; assay type: functional, cell-based; in short: as §2
# UMSCC14A [16] = experiment: Activation of unfolded protein response in human UMSCC14A cells assessed as increase of CHOP expression at 40 uM after 6 to 12 hrs by qRT-PCR analysis; assay type: functional, cell-based
# UMSCC1 [17] = experiment: Activation of unfolded protein response in human UMSCC1 cells assessed as increase of BiP/GRP78 expression at 40 uM after 6 to 12 hrs by qRT-PCR analysis; assay type: functional, cell-based; in short: as §3
# MEF [18] = experiment: Antiproliferative activity against Chop-deficient mouse MEF after 16 hrs by ATP-based luminescent proliferation assay; assay type: functional, cell-based
# In short: (§4)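 Atf4−/− and Chop−/− murine embryonic fibroblasts, each with wildtype littermate controls, were dosed across a concentration series for 16 h. Proliferation was read by ATP-based luminescence, and wildtype vs null was compared by two-way ANOVA (dose, interaction).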
# UMSCC14A [19] = experiment: Activation of unfolded protein response in human UMSCC14A cells assessed as increase of spliced XBP1 expression at 40 uM after 6 to 12 hrs by qRT-PCR analysis; assay type: functional, cell-based
# UMSCC1 [20] = experiment: Activation of unfolded protein response in human UMSCC1 cells assessed as increase of CHOP expression at 40 uM after 6 to 12 hrs by qRT-PCR analysis; assay type: functional, cell-based; in short: as §3
# MEF [21] = experiment: Antiproliferative activity against mouse MEF harboring eIF2-alpha (Ser51Ala) mutant after 16 hrs by ATP-based luminescent proliferation assay; assay type: functional, cell-based
# MEF [22] = experiment: Antiproliferative activity against Atf4-deficient mouse MEF after 16 hrs by ATP-based luminescent proliferation assay; assay type: functional, cell-based; in short: as §4
# UMSCC14A [23] = experiment: Activation of unfolded protein response in human UMSCC14A cells assessed as increase of GADD34 expression at 40 uM after 6 to 12 hrs by qRT-PCR analysis; assay type: functional, cell-based
# UMSCC14A [24] = experiment: Activation of unfolded protein response in human UMSCC14A cells assessed as increase of ATF3 expression at 40 uM after 6 to 12 hrs by qRT-PCR analysis; assay type: functional, cell-based
# [25] = Cytotoxicity against human HEK cells at 1.25 to 80 uM after 48 hrs by ATP-based luminescent proliferation assay; assay type: cell-based; in short: as §1
Structure (SMILES),Activity (UMSCC14A [1]),Activity [2],Activity (UMSCC1 [3]),Activity (MEF [5]),Activity (MEF [10]),Activity (MEF [15]),Activity [25],other results
COC(=O)N[C@H]1[C@@H](C)O[C@@H](O[C@H]2C/C=C(\C)[C@@H]3C=C[C@@H]4[C@@H](O[C@H]5C[C@@H](O[C@H]6C[C@@H](O)[C@@H](O[C@@H]7C[C@@H](O)[C@@H](OC)[C@H](C)O7)[C@H](C)O6)[C@@H](O)[C@H](C)O5)[C@@H](C)C[C@H](C)[C@H]4[C@]3(C)C(=O)C3=C(O)[C@@]4(C[C@@H](C)C(CO)=C[C@H]4/C=C/2C)OC3=O)C[C@]1(C)O,Active,Non-toxic,Active,–,–,–,–,–
COC(=O)N[C@H]1[C@@H](C)O[C@@H](O[C@H]2C/C=C(\C)[C@@H]3C=C[C@@H]4[C@@H](O[C@H]5C[C@@H](O[C@H]6C[C@@H](O)[C@@H](O)[C@H](C)O6)[C@@H](O)[C@H](C)O5)[C@@H](C)C[C@H](C)[C@H]4[C@]3(C)C(=O)C3=C(O)[C@@]4(C[C@@H](C)C(C)=C[C@H]4/C=C/2C)OC3=O)C[C@]1(C)[N+](=O)[O-],Active,Non-toxic,Active,inactive,inactive,inactive,–,Activity [4]: Active; Activity [6]: Active; Activity [7]: Active; Activity [8]: Active; Activity (UMSCC1 [9]): Active; Activity (UMSCC1 [11]): Active; Activity [12]: Active; Activity (UMSCC14A [13]): Active; Activity (UMSCC1 [14]): Active; Activity (UMSCC14A [16]): Active; Activity (UMSCC1 [17]): Active; Activity (MEF [18]): inactive; Activity (UMSCC14A [19]): Active; Activity (UMSCC1 [20]): Active; Activity (MEF [21]): inactive; Activity (MEF [22]): inactive; Activity (UMSCC14A [23]): Active; Activity (UMSCC14A [24]): Active
COC(=O)N[C@H]1[C@@H](C)O[C@@H](O[C@H]2C/C=C(\C)[C@@H]3C=C[C@@H]4[C@@H](O[C@H]5C[C@@H](O[C@H]6C[C@@H](O)[C@@H](O[C@@H]7C[C@@H](O)[C@@H](OC)[C@H](C)O7)[C@H](C)O6)[C@@H](O)[C@H](C)O5)[C@@H](C)C[C@H](C)[C@H]4[C@]3(C)C(=O)C3=C(O)[C@@]4(C[C@@H](C)C(C)=C[C@H]4/C=C/2C)OC3=O)C[C@]1(C)[N+](=O)[O-],Active,Non-toxic,Active,–,–,–,Toxic,–
COC(=O)N[C@H]1[C@@H](C)O[C@@H](O[C@H]2C/C=C(\C)[C@@H]3C=C[C@@H]4[C@@H](O[C@H]5C[C@@H](O[C@H]6C[C@@H](O)[C@@H](O[C@@H]7C[C@@H](O)[C@@H](OC)[C@H](C)O7)[C@H](C)O6)[C@@H](O)[C@H](C)O5)[C@@H](C)C[C@H](C)[C@H]4[C@]3(C)C(=O)C3=C(O)[C@@]4(C[C@@H](C)C(CO)=C[C@H]4/C=C/2C)OC3=O)C[C@]1(C)[N+](=O)[O-],Active,Non-toxic,Active,inactive,inactive,inactive,Toxic,–
